Data from ChEMBL document CHEMBL1145301, “Synthesis and study of anti-inflammatory activity of some novel cyclophane amides” (2006).

How the values were obtained:
Assay type in all cases: functional, Erythrocyte
[1] = Antiinflammatory activity assessed as prevention of hypotonicity-induced lysis of human RBC at 10 ug/ml
Procedure, shortened: (§1)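 Human blood spun at 1500 rpm; packed cells washed in isotonic NaCl (0.85%, pH 7.2) and resuspended 10% v/v. Mixture: compound, 1 ml phosphate buffer (0.15 M, pH 7.4), 2 ml hypotonic NaCl (0.36%), 0.5 ml cell suspension; control used distilled water instead of hypotonic saline. Incubated 37 °C, 30 min, centrifuged; supernatant hemoglobin read at 500 nm.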

[2] = Antiinflammatory activity assessed as prevention of hypotonicity-induced lysis of human RBC at 200 ug/ml; procedure, shortened: as §1
[3] = Antiinflammatory activity assessed as prevention of hypotonicity-induced lysis of human RBC at 50 ug/ml; procedure, shortened: as §1
[4] = Antiinflammatory activity assessed as prevention of hypotonicity-induced lysis of human RBC at 100 ug/ml; procedure, shortened: as §1

SMILES	Activity [1]	Activity [2]	Activity [3]	Activity [4]
Cc1cc2c(cc1C)COc1ccccc1C(=O)N(c1ccccc1)CCNC(=O)COc1ccccc1OCC(=O)NCCN(c1ccccc1)C(=O)c1ccccc1OC2	38.84%	47.97%	41.72%	45.25%
Cc1cc2c(cc1C)COc1ccccc1C(=O)Nc1ccccc1SCc1ccc(cc1)-c1cccc(c1)-c1ccc(cc1)CSc1ccccc1NC(=O)c1ccccc1OC2	48.27%	54.14%	49.37%	51.42%
Cc1cc2c(cc1C)COc1ccccc1C(=O)Nc1ccccc1SCCOc1ccc(cc1)NC(=O)c1ccccc1OC2	44.28%	51.27%	45.63%	50.25%
Cc1cc2c(cc1C)COc1ccccc1C(=O)Nc1ccccc1SCc1ccc(cc1)-c1ccc(cc1)CSc1ccccc1NC(=O)c1ccccc1OC2	65.17%	91%	82.43%	89.67%
Cc1cc2c(cc1C)COc1ccccc1C(=O)Nc1ccccc1SCc1ccc(cc1)NC(=O)c1ccccc1OC2	50.31%	60.86%	52.27%	56.04%
O=C1CSc2ccccc2NC(=O)c2ccccc2OCc2ccccc2COc2ccccc2C(=O)Nc2ccccc2SCC(=O)Nc2ccccc2N1	40.53%	49.65%	42.6%	48.72%
C[C@]12C=CC(=O)C=C1CC[C@@H]1[C@@H]2[C@@H](O)C[C@@]2(C)[C@H]1CC[C@]2(O)C(=O)CO [PREDNISOLONE]			59.34%	86.37%
